≈ marks a conversion by molar mass, not a printed value.
Columns and labels:
[1] = Cytotoxicity against human KB-3-1 cells at 150 uM after 72 hrs by MTT assay; assay type: cell-based; conditions: read-out: GI
Plasmodium falciparum = experiment: Antimalarial activity against cycloguanil-resistant Plasmodium falciparum CDC1 assessed as inhibition of ring stage parasitaemia after 48 hrs by Giemsa staining; assay type: functional, organism-based; conditions: CDC1, 48 h
Procedure, shortened: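 Sorbitol-synchronized ring-stage culture (0.5% parasitemia, 4% hematocrit type O human RBC) in RPMI 1640 with 10% heat-inactivated type O human serum, HEPES, glutamine, NaHCO3, hypoxanthine, gentamycin; 5% CO2/5% O2/90% N2, 37 °C. Samples from DMSO stock diluted in medium, 1% DMSO final; 48 h. Proliferation counted on Giemsa thin films, 10,000 erythrocytes per film, triplicate. Quinine as control.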

[2] = Cytotoxicity against human KB-3-1 cells after 72 hrs by MTT assay; assay type: cell-based; conditions: KB 3-1, 72 h
Procedure, shortened: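 KB-3-1 cells grown in RPMI 1640 with 10% newborn calf serum, glutamine, kanamycin, 5% CO2, 37 °C. 1.0 × 10^4 cells per well, then sample added in medium containing 2% DMSO; 72 h at 37 °C. MTT (2 mg/mL in PBS) added afterwards; growth inhibition from absorbance at 540 nm. Mitomycin C as positive control.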

COC(=O)C1=CO[C@@H](O[C@@H]2O[C@H](COC(C)=O)[C@@H](O)[C@H](O)[C@H]2O)[C@H]2[C@@H]1C=C[C@@]21C=C([C@H](O)c2ccc(O)c(OC)c2)C(=O)O1
inhibition at 72 h, 150 µM [1]: 9.3%
IC50 (Plasmodium falciparum): 100 nM

COC(=O)C1=CO[C@@H](O[C@@H]2O[C@H](COC(C)=O)[C@@H](O)[C@H](O)[C@H]2O)[C@H]2[C@@H]1C=C[C@@]21C=C([C@H](O)c2ccc(O)cc2)C(=O)O1
inhibition at 72 h, 150 µM [1]: 4.3%
IC50 (Plasmodium falciparum): 4100 nM

COC(=O)C1=CO[C@@H](O[C@@H]2O[C@H](CO)[C@@H](O)[C@H](O)[C@H]2O)[C@H]2[C@@H]1C=C[C@@]21C=C([C@H](O)c2ccc(O)c(OC)c2)C(=O)O1
inhibition at 72 h, 150 µM [1]: 13.1%
IC50 (Plasmodium falciparum): 21900 nM

COC(=O)C1=CO[C@@H](O[C@@H]2O[C@H](CO)[C@@H](O)[C@H](O)[C@H]2O)[C@H]2[C@@H]1C=C[C@@]21C=C([C@H](O)c2ccc(O)cc2)C(=O)O1
inhibition at 72 h, 150 µM [1]: 13.4%
IC50 (Plasmodium falciparum): 800 nM

COC(=O)C1=CO[C@@H](O[C@@H]2O[C@H](CO)[C@@H](O)[C@H](O)[C@H]2O)[C@H]2[C@@H]1C=C[C@@]21C=C(C(=O)c2ccc(O)c(OC)c2)C(=O)O1 [DEHYDROMETHOXYGAERTNEROSIDE]
inhibition at 72 h, 150 µM [1]: 6.1%
IC50 (Plasmodium falciparum): 40 nM

CO[C@@]12[C@H](COC(N)=O)C3=C(C(=O)C(C)=C(N)C3=O)N1C[C@@H]1N[C@@H]12 [MITOMYCIN]
IC50 [2]: 0.1 µg/mL (≈ 0.299 µM)

C=C[C@H]1CN2CC[C@H]1C[C@H]2[C@H](O)c1ccnc2ccc(OC)cc12 [QUININE]
IC50 (Plasmodium falciparum): 0.04 µg/mL
IC90 (Plasmodium falciparum): 0.09 µg/mL (≈ 0.277 µM)

Source: ChEMBL document CHEMBL1154986, “New anti-malarial phenylpropanoid conjugated iridoids from Morinda morindoides” (Bioorg Med Chem Lett, 2010)
